Laboratory results published in ChEMBL document CHEMBL2331120, “Evidence for the analgesic activity of resveratrol in acute models of nociception in mice” (2013).
Calls of active or inactive are those of the source.

Columns and labels:
[1] = tested on: Mus musculus; assay: Antinociceptive activity in Swiss mouse assessed as inhibition of capsaicin-induced spontaneous nociception at 50 mg/kg, po; type: functional
Outline: (§1)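 Swiss mice (30 to 35 g) acclimatized in observation chambers, then dosed orally 30 min before intraplantar capsaicin (1.6 μg in 20 μL, right hindpaw). Time spent licking the injected paw scored over 5 min. Saline controls on the same schedule. n = 8 per group. Percent inhibition taken as the mean of individual experiments.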

[2] = tested on: Mus musculus; assay: Antinociceptive activity in Swiss mouse assessed as inhibition of capsaicin-induced increase of c-Fos expression in L3-L6 spinal segments at 100 mg/kg, po by immunohistochemistry analysis; type: functional, organism-based; design: dose 100 mg/kg
Outline: (§2)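 Swiss mice, 30 to 35 g, dosed 100 mg/kg po 30 min before ipl capsaicin (1.6 μg in 20 μL per paw). Spinal cord and brain taken 60 min later and fixed in buffered formalin. Sections stained with rabbit anti-c-Fos or anti-COX-2 (1:1000) overnight at room temperature, then biotinylated secondary, ABC and nickel-enhanced DAB. Read-out is positive area per field. Four animals per group.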

[3] = tested on: Mus musculus; assay: Antinociceptive activity in Swiss mouse assessed as inhibition of capsaicin-induced increase of COX2 expression in L3-L6 spinal segments and cerebral cortex at 100 mg/kg, po by immunohistochemistry analysis; type: functional, organism-based; design: dose 100 mg/kg; outline: as §2
[4] = tested on: Mus musculus; assay: Antinociceptive activity in Swiss mouse assessed as inhibition of capsaicin-induced spontaneous nociception at 300 ug/site, administered as intrathecally; type: functional
Outline: (§3)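 Mice given intrathecal dose in 5 μL 10 min before intraplantar capsaicin (1.6 μg/paw, 20 μL). Time spent licking the paw recorded for 5 min. Saline-treated controls. Eight animals per group. Percent inhibition averaged across individual experiments.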

[5] = tested on: Mus musculus; assay: Antinociceptive activity in Swiss mouse assessed as inhibition of capsaicin-induced increase of COX2 expression in brain cortex at 100 mg/kg, po by Western blotting; type: functional, organism-based; design: dose 100 mg/kg
Outline: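 Mice dosed 100 mg/kg po or given saline, then capsaicin 1.6 μg/paw ipl. Cortex homogenized in hypotonic HEPES buffer with protease inhibitors plus Nonidet P-40. 20 μg protein run on 10% SDS-PAGE. Blot probed 12 h with anti-COX-2 (1:250), then HRP secondary. Bands by chemiluminescence and densitometry, normalized to β-actin. Four animals per group.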

[6] = tested on: Mus musculus; assay: Antinociceptive activity in Swiss mouse assessed as inhibition of capsaicin-induced spontaneous nociception at 200 ug/site, administered as intraplantarly; type: functional, organism-based
Outline: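 Given 200 μg/paw intraplantar, co-injected with capsaicin (1.6 μg in 20 μL) into the right hindpaw of Swiss mice. Time spent licking the injected paw recorded over 5 min. Saline controls. Eight animals per group.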

[7] = tested on: Mus musculus; assay: Antinociceptive activity in Swiss mouse assessed as inhibition of glutamate-induced spontaneous nociception at 200 ug/site, administered as intraplantarly; type: functional
Outline: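 Compound co-injected intraplantarly (200 μg/paw) with glutamate (10 μmol/paw, 20 μL) into the right hindpaw of Swiss mice. Licking of the injected paw timed over 15 min. Saline controls. n = 8 per group.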

[8] = tested on: Mus musculus; assay: Antinociceptive activity in Swiss mouse assessed as inhibition of capsaicin-induced spontaneous nociception at 300 ug/site, icv; type: functional
Outline: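 Intracerebroventricular injection (300 μg/site in 5 μL) 10 min before capsaicin (1.6 μg in 20 μL) into the right hindpaw plantar surface of Swiss mice. Paw-licking time (s) measured over 5 min against saline controls. n = 8. Inhibition calculated as the mean of per-experiment values.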

[9] = tested on: Mus musculus; assay: Antinociceptive activity in Swiss mouse assessed as inhibition of capsaicin-induced biting behavior at 300 ug/site, administered intrathecally; type: functional, organism-based
Outline: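 Swiss mice, 30 to 35 g. Given 300 μg/site it, in 5 μL, co-injected with capsaicin (6.4 μg in 5 μL) into the subdural space at L5−L6. Biting is scored as single head movements directed at the flanks or hind limbs that contact the snout. Controls got saline. Eight animals per group.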

[10] = tested on: Mus musculus; assay: Antinociceptive activity in Swiss mouse assessed as inhibition of glutamate-induced biting behavior at 300 ug/site, administered intrathecally; type: functional
Outline: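 Glutamate (30 μg in 5 μL) injected intrathecally into the subdural space at L5–L6, co-injected with compound (300 μg in 5 μL, it). Biting was scored, defined as a head movement toward the flanks or hind limbs ending in snout contact. Saline controls. Eight mice per group.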

[11] = tested on: Mus musculus; assay: Antinociceptive activity in Swiss mouse assessed as inhibition of capsaicin-induced increase of c-Fos expression in brain cortex at 100 mg/kg, po by immunohistochemistry analysis; type: functional, organism-based; design: dose 100 mg/kg; outline: as §2
[12] = tested on: Mus musculus; assay: Antinociceptive activity in Swiss mouse assessed as inhibition of glutamate-induced increase of c-Fos expression in L3-L6 spinal segments at 100 mg/kg, po by immunohistochemistry analysis; type: functional, organism-based; design: dose 100 mg/kg
Outline: (§4)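 Swiss mice dosed 100 mg/kg po 30 min before ipl glutamate (10 μmol per paw). Spinal cord and brain excised 60 min later and formalin-fixed. Sections immunostained with rabbit anti-c-Fos (1:1000) overnight at room temperature, then biotinylated secondary, ABC and nickel-enhanced DAB. Positive area per field quantified. Four animals per group.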

[13] = tested on: Mus musculus; assay: Antinociceptive activity in Swiss mouse assessed as inhibition of capsaicin-induced spontaneous nociception at 600 ug/site, administered as intrathecally; type: functional; outline: as §3
[14] = tested on: Mus musculus; assay: Antinociceptive activity in Swiss mouse assessed as inhibition of glutamate-induced increase of c-Fos expression in brain cortex at 100 mg/kg, po by immunohistochemistry analysis; type: functional, organism-based; design: dose 100 mg/kg; outline: as §4
[15] = tested on: Mus musculus; assay: Antinociceptive activity in Swiss mouse assessed as inhibition of glutamate-induced spontaneous nociception at 300 ug/site, administered as intrathecally; type: functional, organism-based
Outline: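 Given intrathecally at 300 μg/site in 5 μL, 10 min before ipl glutamate (10 μmol per paw, in 20 μL) in Swiss mice. Paw-licking time recorded over 15 min. Saline controls. Eight animals per group.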

[16] = tested on: Mus musculus; assay: Antinociceptive activity in Swiss mouse assessed as inhibition of capsaicin-induced spontaneous nociception at 100 mg/kg, po; type: functional; outline: as §1
[17] = tested on: Mus musculus; assay: Antinociceptive activity in Swiss mouse assessed as inhibition of glutamate-induced spontaneous nociception at 300 ug/site, icv; type: functional, organism-based
Outline: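 Dosed icv at 300 μg/site in 5 μL, 10 min before glutamate (10 μmol/paw, ipl). Licking of the injected paw timed for 15 min in Swiss mice, against saline controls. Eight animals per group.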

[18] = tested on: Mus musculus; assay: Antinociceptive activity in Swiss mouse assessed as inhibition of glutamate-induced spontaneous nociception at 100 mg/kg, po; type: functional
Outline: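 Oral pretreatment 30 min before intraplantar glutamate (10 μmol/paw, 20 μL) into the right hindpaw. Mice observed individually for 15 min for time spent licking the injected paw. Saline controls. Eight animals per group. Percent inhibition taken as the mean of individual experiments.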

[19] = tested on: Mus musculus; assay: Antinociceptive activity in Swiss mouse assessed as inhibition of glutamate-induced increase of COX2 expression in spinal cord and cortex brain section at 100 mg/kg, po
[20] = tested on: Mus musculus; assay: Antinociceptive activity in Swiss mouse assessed as inhibition of capsaicin-induced spontaneous nociception at 150 ug/site, administered as intrathecally; type: functional; outline: as §3

Oc1ccc(/C=C/c2cc(O)cc(O)c2)cc1 [RESVERATROL]
inhibition in vivo at 50 mg/kg [1]: 29%
inhibition [2]: Active
inhibition [3]: Active
inhibition (INH) [4]: 44%
inhibition [5]: Active
inhibition [6]: inactive
inhibition (INH) [7]: 33%
inhibition (INH) [8]: 87%
inhibition [9]: inactive
inhibition (INH) [10]: 74%
inhibition [11]: inactive
inhibition [12]: inactive
inhibition (INH) [13]: 36%
inhibition [14]: inactive
inhibition [15]: inactive
inhibition in vivo at 100 mg/kg [16]: 36%
inhibition [17]: inactive
inhibition in vivo at 100 mg/kg [18]: 39%
inhibition [19]: inactive
inhibition (INH) [20]: 33%
